These results are taken from ChEMBL document CHEMBL1153156, “Pyrrole derivatives as potent inhibitors of lymphocyte-specific kinase: Structure, synthesis, and SAR” (Bioorg Med Chem Lett, 2010).

Some results are limits rather than exact numbers.

Tyrosine-protein kinase Lck (Homo sapiens), sequence (P06239 2-509 limits assumed): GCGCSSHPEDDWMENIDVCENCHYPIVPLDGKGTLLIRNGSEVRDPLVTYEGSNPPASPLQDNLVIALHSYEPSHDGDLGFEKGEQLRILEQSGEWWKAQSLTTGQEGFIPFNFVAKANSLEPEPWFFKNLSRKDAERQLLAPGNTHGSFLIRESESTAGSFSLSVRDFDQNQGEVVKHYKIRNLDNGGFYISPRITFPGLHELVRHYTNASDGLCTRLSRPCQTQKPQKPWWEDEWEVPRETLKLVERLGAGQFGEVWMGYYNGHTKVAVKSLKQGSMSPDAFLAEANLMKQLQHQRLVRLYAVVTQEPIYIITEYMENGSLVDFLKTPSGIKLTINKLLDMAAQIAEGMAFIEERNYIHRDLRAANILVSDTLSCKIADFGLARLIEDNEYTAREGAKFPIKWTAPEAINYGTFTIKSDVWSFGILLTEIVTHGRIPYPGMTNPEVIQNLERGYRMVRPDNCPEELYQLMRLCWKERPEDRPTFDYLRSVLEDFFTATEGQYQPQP
RAC-alpha serine/threonine-protein kinase, sequence (P31749 whole entry): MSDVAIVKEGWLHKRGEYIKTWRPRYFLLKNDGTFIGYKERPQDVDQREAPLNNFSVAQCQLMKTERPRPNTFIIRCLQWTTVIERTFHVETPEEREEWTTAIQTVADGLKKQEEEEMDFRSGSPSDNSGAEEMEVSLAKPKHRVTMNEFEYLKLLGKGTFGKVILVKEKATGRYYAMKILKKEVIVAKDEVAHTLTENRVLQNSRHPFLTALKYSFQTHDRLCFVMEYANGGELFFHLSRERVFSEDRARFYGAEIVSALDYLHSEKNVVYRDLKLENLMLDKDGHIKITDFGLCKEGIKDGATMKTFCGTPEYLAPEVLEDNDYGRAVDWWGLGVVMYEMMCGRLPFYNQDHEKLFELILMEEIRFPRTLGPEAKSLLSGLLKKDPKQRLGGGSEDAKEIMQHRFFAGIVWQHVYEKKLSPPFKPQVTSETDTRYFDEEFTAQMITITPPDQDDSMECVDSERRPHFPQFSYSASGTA

For one assay, the target named is Tyrosine-protein kinase Lck (Homo sapiens) (UniProt P06239). Put plainly: Inhibition of human recombinant Lck expressed in insect cells by Packard topcount method. An outline of the steps:
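Lck (5 ng/well) incubated with compound in 50 mM Hepes, 50 mM KCl, 25 mM MgCl₂, 5 mM MnCl₂, Na₃VO₄, 0.01% CHAPS, 1 mM DTT. Poly(Glu-Tyr) 4:1 substrate, ATP and ³³P-ATP added; 25 °C, 60 min. Stopped with 100 mM phosphoric acid, filtered onto membrane, scintillation counted. IC₅₀ from eight-point half-log curves; mean of at least two independent experiments.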
As to `NC(=O)c1c(-c2ccc(Oc3ccccc3)cc2)[nH]c(C(=O)c2cc(Cl)cc(Cl)c2)c1N`, the C50 is 38 nM. Same read-out and setting: in the case of `Cc1cccc(Cl)c1CNc1ccc(-c2[nH]c(C(=O)c3c(F)cccc3F)c(N)c2C(N)=O)cc1` it was 3.6 nM. Consider `NC(=O)c1c(-c2ccc(Oc3ccccc3)cc2)[nH]c(C(=O)c2ccc(Cl)cc2)c1N`, for which the C50 is 7 nM. Regarding `NC(=O)c1c(-c2ccc(NCc3ccccc3)cc2)[nH]c(C(=O)c2c(F)cccc2F)c1N`, the C50 is 6.4 nM. On to `NC(=O)c1c(-c2ccc(NCC3CCCCC3)cc2)[nH]c(C(=O)c2c(F)cccc2F)c1N`, for which the C50 worked out at 74 nM. On to `Cc1cccc(C(=O)c2[nH]c(-c3ccc(Oc4ccccc4)cc3)c(C(N)=O)c2N)c1C`, for which the C50 stood at 2.6 nM. `NC(=O)c1c(-c2ccc(Oc3ccccc3)cc2)[nH]c(C(=O)c2c(F)cc(F)cc2F)c1N`: the C50 came to 1.8 nM. On to `NC(=O)c1c(-c2ccc(Oc3ccccc3)cc2)[nH]c(C(=O)c2ccc(Oc3ccccc3)cc2)c1N`, for which the C50 is 49 nM. Still for that read-out and setting: in the case of `NC(=O)c1c(-c2ccc(Oc3ccccc3)cc2)[nH]c(C(=O)c2cccc(Br)c2)c1N` it was 6.2 nM; in that of `NC(=O)c1c(-c2ccc(Oc3ccccc3)cc2)[nH]c(C(=O)c2cccc(Cl)c2)c1N`, 6.3 nM; in that of `Cc1cccc(C(=O)c2[nH]c(-c3ccc(Oc4ccccc4)cc3)c(C(N)=O)c2N)c1`, 4 nM. As for `NC(=O)c1c(-c2ccc(NC(=O)c3ccccc3)cc2)[nH]c(C(=O)c2c(F)cccc2F)c1N`, the C50 was above 100 nM. Same read-out and setting: the value for `NC(=O)c1c(-c2ccc(Oc3ccccc3)cc2)[nH]c(C(=O)c2ccc(Br)cc2)c1N` was 5.9 nM. Turning to `NC(=O)c1c(-c2ccc(NCc3cc(Cl)ccc3Cl)cc2)[nH]c(C(=O)c2c(F)cccc2F)c1N`, the C50 was determined as 93 nM. Same read-out and setting: the value for `NC(=O)c1c(-c2ccc(Oc3ccccc3)cc2)[nH]c(C(=O)c2ccccc2C(F)(F)F)c1N` was 3.5 nM; that for `NC(=O)c1c(-c2ccc(OCc3ccccc3)cc2)[nH]c(C(=O)c2c(F)cccc2F)c1N` was 6.1 nM. On the same count and under the same terms, the value for `Cc1ccc(C(=O)c2[nH]c(-c3ccc(Oc4ccccc4)cc3)c(C(N)=O)c2N)c(C)c1` was 1.8 nM. Same read-out and setting: the value for `NC(=O)c1c(-c2ccc(NCc3c(Cl)cccc3Cl)cc2)[nH]c(C(=O)c2c(F)cccc2F)c1N` was 0.92 nM; that for `NC(=O)c1c(-c2ccc(Oc3ccccc3)cc2)[nH]c(C(=O)c2cc(Cl)ccc2Cl)c1N` was 19 nM; that for `Cc1ccc(C)c(C(=O)c2[nH]c(-c3ccc(Oc4ccccc4)cc3)c(C(N)=O)c2N)c1` was 10 nM. For the molecule `COc1ccc(-c2[nH]c(C(=O)c3c(F)cccc3F)c(N)c2C(N)=O)cc1`, the C50 was above 100 nM. On the same count and under the same terms, in the case of `NC(=O)c1c(-c2ccc(Oc3ccccc3)cc2)[nH]c(C(=O)c2c(F)cccc2F)c1N` it was 1.3 nM. Same read-out and setting: the value for `COc1ccccc1C(=O)c1[nH]c(-c2ccc(Oc3ccccc3)cc2)c(C(N)=O)c1N` was 9.4 nM; that for `NC(=O)c1c(-c2ccc(Oc3ccccc3)cc2)[nH]c(C(=O)c2ccc(F)cc2)c1N` was 10 nM; that for `NC(=O)c1c(-c2ccc(N)cc2)[nH]c(C(=O)c2c(F)cccc2F)c1N` was above 100 nM. On to `NC(=O)c1c(-c2ccc(Oc3ncccn3)cc2)[nH]c(C(=O)c2c(F)cccc2F)c1N`, for which the C50 was above 100 nM. `Cc1ccc(C(=O)c2[nH]c(-c3ccc(Oc4ccccc4)cc3)c(C(N)=O)c2N)cc1`: the C50 came to 2.8 nM.

Turning to `CN(Cc1c(Cl)cccc1Cl)c1ccc(-c2[nH]c(C(=O)c3c(F)cccc3F)c(N)c2C(N)=O)cc1`, the C50 amounted to 92 nM. Turning to `NC(=O)c1c(-c2ccc(OCc3c(Cl)cccc3Cl)cc2)[nH]c(C(=O)c2c(F)cccc2F)c1N`, the C50 is above 100 nM.

For the molecule `NC(=O)c1c(-c2ccc(Oc3ccccc3)cc2)[nH]c(C(=O)c2ccccc2F)c1N`, the C50 came out at 1.5 nM.

`NC(=O)c1c(-c2ccc(Oc3ccccc3)cc2)[nH]c(C(=O)c2cccc(Cl)c2Cl)c1N`: the C50 is 1.2 nM.

Regarding `NC(=O)c1c(-c2ccc(Oc3ccccc3)cc2)[nH]c(C(=O)c2ccccc2Cl)c1N`, the C50 is 1.8 nM.

Take `NC(=O)c1c(-c2ccc(Oc3ccccc3)cc2)[nH]c(C(=O)c2cccc(F)c2)c1N`: the C50 was 5 nM. For `NC(=O)c1c(-c2ccc(Oc3ccccc3)cc2)[nH]c(C(=O)c2ccccc2Br)c1N`, the C50 stood at 2.5 nM. Same read-out and setting: the value for `NC(=O)c1c(-c2ccc(Oc3ccccc3)cc2)[nH]c(C(=O)c2ccc(Cl)cc2Cl)c1N` was 2.3 nM; that for `NC(=O)c1c(-c2ccc(Oc3ccccc3)cc2)[nH]c(C(=O)c2ccccc2)c1N` was 11 nM; that for `Cc1ccccc1C(=O)c1[nH]c(-c2ccc(Oc3ccccc3)cc2)c(C(N)=O)c1N` was 2.7 nM. Regarding `Cc1cc(C)cc(C(=O)c2[nH]c(-c3ccc(Oc4ccccc4)cc3)c(C(N)=O)c2N)c1`, the C50 came to 13 nM.

System in the next assay: not listed separately
In words: Immunosuppressive activity in C57BL6/J mouse T cells cocultured with mitomycin C-treated BALB/c spleen cells assessed as inhibition of [3H]thymidine incorporation after 72 hrs by mixed lymphocyte reaction assay. Format: functional. In outline: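 Nylon-wool-purified splenic and lymph node T cells from C57BL/6 mice (3 × 10⁵/well) cocultured with mitomycin-C-treated BALB/c spleen cells (2 × 10⁵/well), 37 °C, 5% CO₂, 72 h. Compounds added at culture start. ³H-thymidine pulse for last 4 h, incorporation counted. IC₅₀ from nine-point half-log concentration–response curves; mean of at least two independent experiments.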
In general, IC50 refers to the concentration that gives 50% inhibition. Consider `Cc1cccc(Cl)c1CNc1ccc(-c2[nH]c(C(=O)c3c(F)cccc3F)c(N)c2C(N)=O)cc1`, for which the IC50 was 0.056 µM. Same read-out and setting: the value for `Cc1cccc(C(=O)c2[nH]c(-c3ccc(Oc4ccccc4)cc3)c(C(N)=O)c2N)c1C` was 0.11 µM; that for `NC(=O)c1c(-c2ccc(Oc3ccccc3)cc2)[nH]c(C(=O)c2c(F)cc(F)cc2F)c1N` was 0.062 µM; that for `Cc1cccc(C(=O)c2[nH]c(-c3ccc(Oc4ccccc4)cc3)c(C(N)=O)c2N)c1` was 0.42 µM.

Consider `NC(=O)c1c(-c2ccc(Oc3ccccc3)cc2)[nH]c(C(=O)c2ccccc2C(F)(F)F)c1N`, for which the IC50 was determined as 0.068 µM. Regarding `NC(=O)c1c(-c2ccc(OCc3ccccc3)cc2)[nH]c(C(=O)c2c(F)cccc2F)c1N`, the IC50 is above 1 µM. Same read-out and setting: in the case of `NC(=O)c1c(-c2ccc(NCc3c(Cl)cccc3Cl)cc2)[nH]c(C(=O)c2c(F)cccc2F)c1N` it was 0.031 µM; in that of `NC(=O)c1c(-c2ccc(Oc3ccccc3)cc2)[nH]c(C(=O)c2c(F)cccc2F)c1N`, 0.031 µM. The same measure, in the same setting: the value for `NC(=O)c1c(-c2ccc(N)cc2)[nH]c(C(=O)c2c(F)cccc2F)c1N` was above 1 µM; that for `Cc1ccc(C(=O)c2[nH]c(-c3ccc(Oc4ccccc4)cc3)c(C(N)=O)c2N)cc1` was 0.18 µM. Still for that read-out and setting: in the case of `CN(Cc1c(Cl)cccc1Cl)c1ccc(-c2[nH]c(C(=O)c3c(F)cccc3F)c(N)c2C(N)=O)cc1` it was above 1 µM; in that of `NC(=O)c1c(-c2ccc(OCc3c(Cl)cccc3Cl)cc2)[nH]c(C(=O)c2c(F)cccc2F)c1N`, above 1 µM; in that of `NC(=O)c1c(-c2ccc(Oc3ccccc3)cc2)[nH]c(C(=O)c2cccc(Cl)c2Cl)c1N`, 0.045 µM. As to `NC(=O)c1c(-c2ccc(Oc3ccccc3)cc2)[nH]c(C(=O)c2ccccc2Cl)c1N`, the IC50 was 0.069 µM. On the same count and under the same terms, in the case of `NC(=O)c1c(-c2ccc(Oc3ccccc3)cc2)[nH]c(C(=O)c2ccccc2Br)c1N` it was 0.15 µM; in that of `Cc1ccccc1C(=O)c1[nH]c(-c2ccc(Oc3ccccc3)cc2)c(C(N)=O)c1N`, 0.18 µM.

For a further assay, the target named is Proto-oncogene tyrosine-protein kinase Src (Homo sapiens, UniProt P12931). Put plainly: Inhibition of Src.
Proto-oncogene tyrosine-protein kinase Src, sequence (P12931 2-536 limits assumed): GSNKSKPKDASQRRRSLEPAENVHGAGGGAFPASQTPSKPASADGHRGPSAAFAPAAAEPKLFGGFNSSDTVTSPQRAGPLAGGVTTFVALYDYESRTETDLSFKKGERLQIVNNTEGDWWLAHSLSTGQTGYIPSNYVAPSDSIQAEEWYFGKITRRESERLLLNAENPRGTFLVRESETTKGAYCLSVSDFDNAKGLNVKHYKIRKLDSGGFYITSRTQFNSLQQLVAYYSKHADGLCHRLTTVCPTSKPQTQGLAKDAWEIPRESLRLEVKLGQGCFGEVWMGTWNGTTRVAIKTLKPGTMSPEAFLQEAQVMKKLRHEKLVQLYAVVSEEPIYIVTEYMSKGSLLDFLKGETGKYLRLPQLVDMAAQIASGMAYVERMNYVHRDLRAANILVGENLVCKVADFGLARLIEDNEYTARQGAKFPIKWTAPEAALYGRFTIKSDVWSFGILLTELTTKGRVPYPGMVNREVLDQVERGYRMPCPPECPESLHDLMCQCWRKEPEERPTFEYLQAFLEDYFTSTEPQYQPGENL
Regarding `NC(=O)c1c(-c2ccc(Oc3ccccc3)cc2)[nH]c(C(=O)c2c(F)cccc2F)c1N`, the IC50 is 0.023 µM.

The target in another assay is Tyrosine-protein kinase CSK (Homo sapiens, UniProt P41240). Put plainly: Inhibition of Csk.
Tyrosine-protein kinase CSK, sequence (P41240 whole entry): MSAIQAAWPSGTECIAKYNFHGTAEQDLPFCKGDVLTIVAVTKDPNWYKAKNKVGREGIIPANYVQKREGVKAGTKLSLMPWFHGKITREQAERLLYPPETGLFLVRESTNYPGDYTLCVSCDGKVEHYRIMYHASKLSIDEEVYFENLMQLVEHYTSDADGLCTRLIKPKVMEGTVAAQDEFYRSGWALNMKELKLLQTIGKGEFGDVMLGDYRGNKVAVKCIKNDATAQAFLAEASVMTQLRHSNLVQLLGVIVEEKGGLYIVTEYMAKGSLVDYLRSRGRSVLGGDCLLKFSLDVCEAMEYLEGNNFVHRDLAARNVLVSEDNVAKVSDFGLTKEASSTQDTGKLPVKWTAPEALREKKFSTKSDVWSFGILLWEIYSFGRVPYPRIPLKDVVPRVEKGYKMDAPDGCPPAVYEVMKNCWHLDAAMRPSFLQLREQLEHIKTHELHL
`NC(=O)c1c(-c2ccc(Oc3ccccc3)cc2)[nH]c(C(=O)c2c(F)cccc2F)c1N` yielded an IC50 of 0.0045 µM.

In a further assay the target is T1, Tyrosine-protein kinase ZAP-70 (Homo sapiens, UniProt P43403).
T1 sequence (P43403 whole entry): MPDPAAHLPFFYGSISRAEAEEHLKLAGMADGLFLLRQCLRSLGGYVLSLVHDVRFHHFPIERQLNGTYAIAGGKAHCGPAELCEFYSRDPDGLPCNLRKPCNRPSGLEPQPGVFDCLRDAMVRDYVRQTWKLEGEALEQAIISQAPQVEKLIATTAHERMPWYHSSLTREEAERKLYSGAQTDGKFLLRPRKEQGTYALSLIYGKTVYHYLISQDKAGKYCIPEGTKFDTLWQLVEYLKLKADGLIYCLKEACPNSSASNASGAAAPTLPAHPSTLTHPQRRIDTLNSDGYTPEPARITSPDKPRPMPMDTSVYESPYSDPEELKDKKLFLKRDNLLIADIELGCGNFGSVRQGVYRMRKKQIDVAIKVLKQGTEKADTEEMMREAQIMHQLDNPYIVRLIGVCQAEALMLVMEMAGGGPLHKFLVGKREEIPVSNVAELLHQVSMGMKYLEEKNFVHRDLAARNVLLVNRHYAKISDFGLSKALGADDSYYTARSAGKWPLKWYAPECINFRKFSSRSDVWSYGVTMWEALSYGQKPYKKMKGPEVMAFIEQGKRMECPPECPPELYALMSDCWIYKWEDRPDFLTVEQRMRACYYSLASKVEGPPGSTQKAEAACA
In words: Inhibition of ZAP70.
In turn, `NC(=O)c1c(-c2ccc(Oc3ccccc3)cc2)[nH]c(C(=O)c2c(F)cccc2F)c1N` came in with an IC50 above 10 µM.

The target of a further assay is Dual specificity mitogen-activated protein kinase kinase 1 (Homo sapiens, UniProt Q02750). In words: Inhibition of MEK1.
Dual specificity mitogen-activated protein kinase kinase 1, sequence (Q02750 whole entry): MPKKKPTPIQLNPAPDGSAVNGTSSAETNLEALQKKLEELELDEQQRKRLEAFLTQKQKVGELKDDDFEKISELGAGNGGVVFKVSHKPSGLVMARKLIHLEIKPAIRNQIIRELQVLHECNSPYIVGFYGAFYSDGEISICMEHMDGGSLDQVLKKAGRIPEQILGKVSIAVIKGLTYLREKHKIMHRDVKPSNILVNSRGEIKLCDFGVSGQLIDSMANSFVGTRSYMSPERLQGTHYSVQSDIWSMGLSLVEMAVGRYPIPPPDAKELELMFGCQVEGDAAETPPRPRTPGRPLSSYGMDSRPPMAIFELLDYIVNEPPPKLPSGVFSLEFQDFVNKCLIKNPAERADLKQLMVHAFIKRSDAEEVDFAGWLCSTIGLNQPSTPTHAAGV
For the molecule `NC(=O)c1c(-c2ccc(Oc3ccccc3)cc2)[nH]c(C(=O)c2c(F)cccc2F)c1N`, the IC50 is above 10 µM.

System in a further assay: not listed separately
Put plainly: Inhibition of PKA.
As for `NC(=O)c1c(-c2ccc(Oc3ccccc3)cc2)[nH]c(C(=O)c2c(F)cccc2F)c1N`, the IC50 was above 10 µM.

A further assay addresses RAC-alpha serine/threonine-protein kinase (Homo sapiens, UniProt P31749). Put plainly: Inhibition of PKB.
Regarding `NC(=O)c1c(-c2ccc(Oc3ccccc3)cc2)[nH]c(C(=O)c2c(F)cccc2F)c1N`, the IC50 is above 10 µM.

System in another assay: not listed separately
Put plainly: Inhibition of PKC.
The molecule `NC(=O)c1c(-c2ccc(Oc3ccccc3)cc2)[nH]c(C(=O)c2c(F)cccc2F)c1N` yielded an IC50 above 10 µM.

The target of a further assay is Tyrosine-protein kinase ABL1 (Homo sapiens, UniProt P00519). In words: Inhibition of Abl.
Tyrosine-protein kinase ABL1, sequence (P00519 whole entry): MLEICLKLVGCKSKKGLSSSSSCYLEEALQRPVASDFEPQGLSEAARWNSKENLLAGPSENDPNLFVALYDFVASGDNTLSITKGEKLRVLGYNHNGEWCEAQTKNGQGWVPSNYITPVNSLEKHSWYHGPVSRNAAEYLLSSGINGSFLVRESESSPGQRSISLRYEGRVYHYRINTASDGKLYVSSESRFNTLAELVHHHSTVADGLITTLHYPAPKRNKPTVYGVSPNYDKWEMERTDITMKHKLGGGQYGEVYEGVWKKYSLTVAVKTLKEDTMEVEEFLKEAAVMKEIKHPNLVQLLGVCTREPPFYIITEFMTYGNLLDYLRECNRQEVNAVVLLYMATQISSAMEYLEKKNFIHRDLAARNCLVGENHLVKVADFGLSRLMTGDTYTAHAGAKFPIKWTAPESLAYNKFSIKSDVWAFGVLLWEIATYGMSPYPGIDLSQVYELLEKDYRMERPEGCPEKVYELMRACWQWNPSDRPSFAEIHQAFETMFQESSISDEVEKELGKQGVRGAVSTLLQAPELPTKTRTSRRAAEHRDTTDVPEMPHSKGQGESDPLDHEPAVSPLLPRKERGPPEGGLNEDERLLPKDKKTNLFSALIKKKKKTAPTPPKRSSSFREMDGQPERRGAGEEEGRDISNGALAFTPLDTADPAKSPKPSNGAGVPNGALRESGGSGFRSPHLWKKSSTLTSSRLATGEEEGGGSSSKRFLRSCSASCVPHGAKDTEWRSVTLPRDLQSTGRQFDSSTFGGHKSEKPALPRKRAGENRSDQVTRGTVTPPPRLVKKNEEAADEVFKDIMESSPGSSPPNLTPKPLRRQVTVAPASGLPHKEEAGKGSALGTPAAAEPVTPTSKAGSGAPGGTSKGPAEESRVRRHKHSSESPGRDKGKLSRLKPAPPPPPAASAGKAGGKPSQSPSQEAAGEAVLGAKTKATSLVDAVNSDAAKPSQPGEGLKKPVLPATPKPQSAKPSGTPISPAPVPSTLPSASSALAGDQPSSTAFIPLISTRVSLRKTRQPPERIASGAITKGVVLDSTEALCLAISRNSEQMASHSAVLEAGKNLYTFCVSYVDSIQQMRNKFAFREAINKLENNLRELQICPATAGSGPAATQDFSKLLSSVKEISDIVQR
For `NC(=O)c1c(-c2ccc(Oc3ccccc3)cc2)[nH]c(C(=O)c2c(F)cccc2F)c1N`, the IC50 was above 10 µM.

System in the next assay: not listed separately
In words: Inhibition of CAMK2.
The molecule `NC(=O)c1c(-c2ccc(Oc3ccccc3)cc2)[nH]c(C(=O)c2c(F)cccc2F)c1N` displayed an IC50 above 10 µM.

In a further assay the target is Cyclin-dependent kinase 1 (Homo sapiens, UniProt P06493). In words: Inhibition of CDK1.
Cyclin-dependent kinase 1, sequence (P06493 whole entry): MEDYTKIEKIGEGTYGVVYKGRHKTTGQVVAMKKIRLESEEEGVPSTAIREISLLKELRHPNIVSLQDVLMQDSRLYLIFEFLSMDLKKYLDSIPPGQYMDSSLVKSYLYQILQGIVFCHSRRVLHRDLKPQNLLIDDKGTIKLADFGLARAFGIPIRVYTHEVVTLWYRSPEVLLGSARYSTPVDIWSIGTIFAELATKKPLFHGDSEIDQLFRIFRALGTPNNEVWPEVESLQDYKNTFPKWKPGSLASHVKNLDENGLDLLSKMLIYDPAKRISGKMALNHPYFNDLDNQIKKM
Take `NC(=O)c1c(-c2ccc(Oc3ccccc3)cc2)[nH]c(C(=O)c2c(F)cccc2F)c1N`: the IC50 is above 10 µM.

System in a further assay: not listed separately
In words: Selectivity ratio of IC50 for Src to IC50 for human recombinant Lck.
As to `NC(=O)c1c(-c2ccc(Oc3ccccc3)cc2)[nH]c(C(=O)c2c(F)cccc2F)c1N`, the Ratio IC50 was above 17.

System in the next assay: not listed separately
In words: Selectivity ratio of IC50 for Csk to IC50 for human recombinant Lck.
With `NC(=O)c1c(-c2ccc(Oc3ccccc3)cc2)[nH]c(C(=O)c2c(F)cccc2F)c1N`, the Ratio IC50 is above 3.
